Data reported in ChEMBL document CHEMBL5223168, “Using Imidazo[2,1-b][1,3,4]thiadiazol Skeleton to Design and Synthesize Novel MNK Inhibitors” (ACS Med Chem Lett, 2023).
Calls of active or inactive are those of the source. No cut-off for these calls is given here.

Assays:
[1] = test system: 3T3-L1; test: Inhibition of MNK in mouse 3T3-L1 cells assessed as inhibition of eIF4E phosphorylation at 5 uM incubated for 2 hrs by Western blot analysis; assay type: cell-based
How it was run: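 Mouse 3T3-L1 cells exposed to compound at 5 μM for 2 h; lysates resolved by SDS-PAGE and immunoblotted for phospho-eIF4E. Reference MNK inhibitor run in parallel at 1 μM.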

[2] = target: MAP kinase-interacting serine/threonine-protein kinase 1 (Homo sapiens, UniProt Q9BUB5); test: Inhibition of MNK1 (unknown origin) incubated for 60 mins using CREB as substrate in presence of ATP by LANCE Ultra kinase assay
Chain of MAP kinase-interacting serine/threonine-protein kinase 1 (Q9BUB5 whole entry): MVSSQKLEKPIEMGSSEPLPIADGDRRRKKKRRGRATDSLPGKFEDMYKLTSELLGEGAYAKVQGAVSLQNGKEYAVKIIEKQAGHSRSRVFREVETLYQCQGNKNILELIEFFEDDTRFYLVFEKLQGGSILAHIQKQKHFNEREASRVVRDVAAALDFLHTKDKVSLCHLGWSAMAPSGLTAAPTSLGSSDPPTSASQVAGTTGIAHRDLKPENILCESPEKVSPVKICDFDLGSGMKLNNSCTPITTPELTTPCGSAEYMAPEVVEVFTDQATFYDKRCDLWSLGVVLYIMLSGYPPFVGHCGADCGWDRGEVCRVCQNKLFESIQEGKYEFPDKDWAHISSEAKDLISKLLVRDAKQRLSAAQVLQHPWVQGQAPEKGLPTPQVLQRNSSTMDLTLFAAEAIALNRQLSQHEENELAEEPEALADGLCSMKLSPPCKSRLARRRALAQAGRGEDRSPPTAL

[3] = target: MAP kinase-interacting serine/threonine-protein kinase 2 (Homo sapiens, UniProt Q9HBH9); test: Inhibition of MNK2 (unknown origin) incubated for 60 mins using CREB as substrate in presence of ATP by LANCE Ultra kinase assay
Chain of MAP kinase-interacting serine/threonine-protein kinase 2 (Q9HBH9 whole entry): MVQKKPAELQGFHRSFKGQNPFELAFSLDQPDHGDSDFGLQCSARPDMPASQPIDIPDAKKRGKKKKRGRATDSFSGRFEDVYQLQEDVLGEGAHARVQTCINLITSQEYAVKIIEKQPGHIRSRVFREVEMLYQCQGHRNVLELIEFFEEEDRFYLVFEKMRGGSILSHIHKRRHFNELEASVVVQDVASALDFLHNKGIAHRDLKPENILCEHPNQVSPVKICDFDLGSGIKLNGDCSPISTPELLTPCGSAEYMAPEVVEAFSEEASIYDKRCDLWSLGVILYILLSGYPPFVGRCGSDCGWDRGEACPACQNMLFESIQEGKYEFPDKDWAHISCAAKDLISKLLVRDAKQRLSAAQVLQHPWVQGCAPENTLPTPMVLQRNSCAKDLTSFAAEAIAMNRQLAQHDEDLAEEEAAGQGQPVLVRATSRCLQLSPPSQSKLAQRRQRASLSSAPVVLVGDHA

[4] = test system: A549; test: Antitumor activity against human A549 cells xenografted in BALB/C nude mouse assessed as T/C ratio at 3 mg/kg, po QD for 14 days; assay type: functional; conditions: time 14 day
How it was run: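 A549 xenografts in nude mice; compound given orally once daily at 75 or 150 mg/kg for 14 days, irinotecan reference at 3 mg/kg; tumor growth tracked as T/C ratio (relative tumor proliferation rate); body weight monitored.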

[5] = test system: MEF; test: Inhibition of MNK in MNK1 knockout mouse MEF cells assessed as inhibition of eIF4E phosphorylation at 1 uM incubated for 2 hrs by Western blot analysis; assay type: cell-based
How it was run: (§1)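 MEFs lacking MNK1 or MNK2 (wild-type for comparison) treated 2 h at indicated concentrations; lysates immunoblotted for p-eIF4E, which reflects the remaining MNK isoform; quantified from three independent experiments, SEM.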

[6] = test system: MEF; test: Inhibition of MNK in MNK2 knockout mouse MEF cells assessed as inhibition of eIF4E phosphorylation at 3 uM incubated for 2 hrs by Western blot analysis; assay type: cell-based; how it was run: as §1

| SMILES | inhibition [1] | IC50 [2] [nM] | IC50 [3] [nM] | also measured |
| --- | --- | --- | --- | --- |
| CN1CCN(C(=O)c2ccc(-c3nn4cc(-c5ccc(C#N)cc5)nc4s3)cc2)CC1 | inactive | – | – | – |
| N#Cc1ccc(-c2cnc3sc(-c4ccc(C(=O)N5CCCC5)cc4)nn23)cc1 | – | 27.8 | 20.8 | – |
| CN1CCN(C(=O)c2ccc(-c3nn4c(-c5ccncc5)cnc4s3)cc2)CC1 | Active | 210 | 170 | – |
| N#Cc1ccc(-c2cnc3sc(-c4ccc(C(=O)NCCCCCO)cc4)nn23)cc1 | – | 42.9 | 57.8 | – |
| N#Cc1ccc(-c2cnc3sc(-c4ccc(C(=O)NCCCO)cc4)nn23)cc1 | – | 21.6 | 16.7 | – |
| N#Cc1ccc(-c2cn3nc(-c4ccc(C(=O)N5CCCC5)cc4)sc3n2)cc1 | inactive | – | – | – |
| COC(=O)c1ccc(-c2cnc3sc(-c4ccc(C(=O)N5CCN(C)CC5)cc4)nn23)cc1 | Active | 376 | 105 | – |
| N#Cc1ccc(-c2cnc3sc(-c4ccc(C(=O)NCCN5CCCC5)cc4)nn23)cc1 | – | 10 | 10.4 | – |
| N#Cc1ccc(-c2cnc3sc(-c4ccc(C(=O)NCCCN5CCOCC5)cc4)nn23)cc1 | – | 31.1 | 21.6 | – |
| O=C(NCCO)c1ccc(-c2nn3cc(-c4ccccc4)nc3s2)cc1 | inactive | – | – | – |
| O=C(NCCCN1CCCC1)c1ccc(-c2nn3cc(-c4ccccc4)nc3s2)cc1 | inactive | – | – | – |
| O=C(NCCc1ccncc1)c1ccc(-c2nn3cc(-c4ccc(F)cc4)nc3s2)cc1 | inactive | – | – | – |
| CCc1c2c(nc3ccc(OC(=O)N4CCC(N5CCCCC5)CC4)cc13)-c1cc3c(c(=O)n1C2)COC(=O)[C@]3(O)CC [IRINOTECAN] | – | – | – | T/C [4]: 0.4 |
| N#Cc1ccc(-c2cnc3sc(-c4ccc(C(=O)NCCO)cc4)nn23)cc1 | – | 13.6 | 8.81 | – |
| CN(C)CCNC(=O)c1ccc(-c2nn3c(-c4ccc(C#N)cc4)cnc3s2)cc1 | – | 25 | 33.4 | – |
| CC1CCCCN1C(=O)c1ccc(-c2nn3c(-c4ccc(C#N)cc4)cnc3s2)cc1 (configuration not stated) | Active | 36.9 | 5.33 | – |
| CN(C)CC(C)(C)CNC(=O)c1ccc(-c2nn3cc(-c4ccccc4)nc3s2)cc1 | inactive | – | – | – |
| N#Cc1ccc(-c2cnc3ccc(-c4ccc(C(=O)N5CCOCC5)cc4)cn23)cc1 | – | – | – | inhibition [5]: Active; inhibition [6]: 50% |
